Active and inactive are the calls of the source. The calls are words filed in the database; no cut-off is given here.
Columns and labels:
[1] = Inhibition of hedgehog signaling pathway-mediated GLI1 mRNA expression in mouse C3H10T1/2 cells assessed as residual activity at 5 uM after 24 hrs by RT-PCR analysis relative to 20alpha-hydroxycholesterol/22(S)-hydroxycholesterol; assay type: cell-based; conditions: C3H 10T1/2
Procedure, shortened: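 C3H10T1/2 cells co-treated with analogue and the oxysterol Hh activators 20α-hydroxycholesterol plus 22(S)-hydroxycholesterol (5 μM each) for 24 h. Gli1 mRNA measured by qPCR as % of OHC-only control (100%). Analogue at 5 μM, or at 0.5 μM where stated.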

[2] = molecular target: T1, Vitamin D3 receptor (Mus musculus) (UniProt P48281); test: Activation of VDR in mouse C3H10T1/2 cells assessed as upregulation of CYP24A1 mRNA expression at 5 uM after 24 hrs by RT-PCR analysis relative to DMSO-treated control; assay type: cell-based; conditions: C3H 10T1/2
T1 sequence (whole entry): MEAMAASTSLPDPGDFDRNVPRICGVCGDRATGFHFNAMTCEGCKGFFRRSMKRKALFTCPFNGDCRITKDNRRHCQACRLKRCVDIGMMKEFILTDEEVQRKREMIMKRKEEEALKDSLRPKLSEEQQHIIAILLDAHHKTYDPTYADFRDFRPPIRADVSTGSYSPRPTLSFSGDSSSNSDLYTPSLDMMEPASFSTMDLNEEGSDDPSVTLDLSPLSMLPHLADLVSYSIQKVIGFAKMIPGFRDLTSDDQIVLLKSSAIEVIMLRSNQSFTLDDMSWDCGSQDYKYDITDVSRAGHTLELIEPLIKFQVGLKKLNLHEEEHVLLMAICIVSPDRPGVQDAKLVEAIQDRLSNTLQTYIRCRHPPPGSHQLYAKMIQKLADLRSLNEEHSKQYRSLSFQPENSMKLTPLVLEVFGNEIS
Procedure, shortened: (§1)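 Cyp24A1 mRNA read by qPCR after 24 h exposure at 5 μM. Up-regulation normalized to DMSO control, set to 1.0.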

[3] = Inhibition of hedgehog signaling pathway-mediated GLI1 mRNA expression in mouse C3H10T1/2 cells after 24 hrs by RT-PCR analysis; assay type: cell-based; conditions: for inhibition: C3H 10T1/2; for IC50: C3H 10T1/2, 24 h
Procedure, shortened: (§2)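 OHC-stimulated C3H10T1/2 cells (20α- and 22(S)-hydroxycholesterol, 5 μM each) given analogue at a range of concentrations. Gli1 and Ptch mRNA quantified by qPCR. IC50 given as mean ± SEM of at least two experiments run in triplicate.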

[4] = Inhibition of hedgehog signaling pathway-mediated PTCH mRNA expression in mouse C3H10T1/2 cells after 24 hrs by RT-PCR analysis; assay type: cell-based; conditions: C3H 10T1/2, 24 h; procedure, shortened: as §2
[5] = Inhibition of hedgehog signaling pathway-mediated GLI1 mRNA expression in mouse ASZ001 cells after 24 hrs by RT-PCR analysis; assay type: cell-based; conditions: ASZ001, 24 h
Procedure, shortened: (§3)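 ASZ001 (murine BCC) or DAOY (human medulloblastoma) cells given analogue at a range of concentrations. Gli1 and Ptch mRNA quantified by qPCR. IC50 given as mean ± SEM of at least two experiments in triplicate.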

[6] = molecular target: T1, Vitamin D3 receptor (Mus musculus); test: Activation of VDR in mouse ASZ001 cells assessed as upregulation of CYP24A1 mRNA expression at 5 uM after 24 hrs by RT-PCR analysis relative to DMSO-treated control; assay type: cell-based; procedure, shortened: as §1
[7] = Inhibition of hedgehog signaling pathway-mediated GLI1 mRNA expression in human DaOY cells after 24 hrs by RT-PCR analysis; assay type: cell-based; procedure, shortened: as §3
[8] = molecular target: T2, Vitamin D3 receptor (Homo sapiens) (UniProt P11473); test: Activation of VDR in human DaOY cells assessed as upregulation of CYP24A1 mRNA expression at 5 uM after 24 hrs by RT-PCR analysis relative to DMSO-treated control; assay type: cell-based; procedure, shortened: as §1
T2 sequence (whole entry): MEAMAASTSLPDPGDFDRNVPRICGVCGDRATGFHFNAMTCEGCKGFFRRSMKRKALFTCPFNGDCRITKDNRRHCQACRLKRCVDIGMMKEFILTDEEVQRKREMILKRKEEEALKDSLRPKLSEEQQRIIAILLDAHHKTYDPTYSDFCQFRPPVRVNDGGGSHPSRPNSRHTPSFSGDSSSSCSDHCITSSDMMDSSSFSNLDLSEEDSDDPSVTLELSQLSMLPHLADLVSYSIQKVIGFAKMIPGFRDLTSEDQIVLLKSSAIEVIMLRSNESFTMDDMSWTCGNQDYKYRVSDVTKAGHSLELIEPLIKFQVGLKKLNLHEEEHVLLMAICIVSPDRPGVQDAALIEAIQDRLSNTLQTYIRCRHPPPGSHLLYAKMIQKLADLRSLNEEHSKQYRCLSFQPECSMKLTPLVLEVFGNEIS

[9] = Inhibition of hedgehog signaling pathway-mediated PTCH mRNA expression in human DaOY cells after 24 hrs by RT-PCR analysis; assay type: cell-based; procedure, shortened: as §3
[10] = Inhibition of hedgehog signaling pathway-mediated PTCH mRNA expression in mouse ASZ001 cells up to 10 uM after 24 hrs by RT-PCR analysis; assay type: cell-based
[11] = molecular target: Protein smoothened (Homo sapiens) (UniProt Q99835); test: Displacement of BODIPY-cyclopamine from full length human SMO receptor overexpressed in HEK293T cells up to 10 uM after 4 hrs by flow cytometric analysis; assay type: cell-based; conditions: HEK-293T
Protein smoothened (Homo sapiens), sequence (Q99835 whole entry): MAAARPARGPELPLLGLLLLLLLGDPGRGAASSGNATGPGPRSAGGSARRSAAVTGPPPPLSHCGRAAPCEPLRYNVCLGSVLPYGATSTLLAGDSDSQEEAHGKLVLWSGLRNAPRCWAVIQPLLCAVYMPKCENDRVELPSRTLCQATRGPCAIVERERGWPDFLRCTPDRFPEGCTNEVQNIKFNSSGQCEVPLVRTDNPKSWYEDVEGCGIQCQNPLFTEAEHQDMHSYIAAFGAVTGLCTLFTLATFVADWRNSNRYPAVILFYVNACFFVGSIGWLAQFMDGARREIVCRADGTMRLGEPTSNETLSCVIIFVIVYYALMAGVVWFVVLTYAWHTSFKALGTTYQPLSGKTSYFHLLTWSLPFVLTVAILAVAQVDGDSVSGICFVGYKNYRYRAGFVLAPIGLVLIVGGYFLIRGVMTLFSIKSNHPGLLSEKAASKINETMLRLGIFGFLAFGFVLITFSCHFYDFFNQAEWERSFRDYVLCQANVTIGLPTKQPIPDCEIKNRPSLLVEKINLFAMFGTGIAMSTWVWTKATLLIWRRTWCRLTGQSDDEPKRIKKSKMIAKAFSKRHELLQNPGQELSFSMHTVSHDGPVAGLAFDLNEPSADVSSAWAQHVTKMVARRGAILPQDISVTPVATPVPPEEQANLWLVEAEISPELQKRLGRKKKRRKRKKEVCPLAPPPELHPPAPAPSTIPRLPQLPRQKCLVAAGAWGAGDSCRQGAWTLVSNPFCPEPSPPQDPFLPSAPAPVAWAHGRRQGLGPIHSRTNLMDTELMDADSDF
Procedure, shortened: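 HEK293T cells transfected overnight with Myc-tagged full-length human Smo plasmid, split, then 2 days post-transfection incubated in DMEM/10% FBS with BODIPY-cyclopamine (5 nM) and test compound at 37 °C for 4 h. Cells trypsinized and resuspended in PBS. Bound BODIPY-cyclopamine read by flow cytometry. Transfection checked by anti-Myc staining. Representative experiment in triplicate.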

[12] = molecular target: Protein smoothened (Homo sapiens) (UniProt Q99835); test: Displacement of BODIPY-cyclopamine from full length human SMO receptor overexpressed in HEK293T cell membranes up to 10 uM after 5 hrs by fluorescence polarization assay; conditions: HEK-293T
Procedure, shortened: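 Membranes from HEK293T cells transfected with full-length human Smo, collected 24 h post-transfection. Cells lysed in hypotonic buffer (50 mM Tris-HCl, 1 mM EDTA, pH 7.5, protease inhibitors) by syringe passage. Membranes pelleted at 20000g after a 500g spin. Membranes (10 μg/well) incubated with BODIPY-cyclopamine (5 nM) and compound at 30 °C for 5 h. Fluorescence polarization at ex 485/em 528. Triplicate.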

[13] = Inhibition of hedgehog signaling pathway-mediated GLI1 mRNA expression in mouse C3H10T1/2 cells after 24 hrs by RT-PCR analysis in presence of GDC-0449; assay type: cell-based; conditions: C3H 10T1/2
[14] = Activation of hedgehog signaling pathway in non-targeting siRNA treated mouse C3H10T1/2 cells assessed as effect on VDR expression at 5 uM after 24 hrs by qPCR analysis; assay type: cell-based; conditions: C3H 10T1/2
Procedure, shortened: (§4)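 C3H10T1/2 cells transfected 24 h after seeding with mouse VDR-specific or nontargeting siRNA plus Lipofectamine 2000 in medium with 0.5% FBS for 6 h, then complete medium overnight. Treated 24 h post-transfection (5 μM; calcitriol 0.5 μM). RNA and cDNA prepared 24 h later (48 h post-transfection), then qPCR of VDR, Gli1 and Cyp24A1. Representative experiment in triplicate.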

[15] = Inhibition of hedgehog signaling pathway in non-targeting siRNA treated mouse C3H10T1/2 cells assessed as effect on VDR expression at 5 uM after 24 hrs by qPCR analysis; assay type: cell-based; conditions: C3H 10T1/2; procedure, shortened: as §4
[16] = Activation of hedgehog signaling pathway in VDR-knockdown mouse C3H10T1/2 cells assessed as effect on VDR expression at 5 uM after 24 hrs by qPCR analysis; assay type: cell-based; conditions: C3H 10T1/2; procedure, shortened: as §4
[17] = Inhibition of hedgehog signaling pathway in VDR-knockdown mouse C3H10T1/2 cells assessed as effect on VDR expression at 5 uM after 24 hrs by qPCR analysis; assay type: cell-based; conditions: C3H 10T1/2; procedure, shortened: as §4
[18] = Inhibition of hedgehog signaling pathway in VDR-knockdown mouse C3H10T1/2 cells assessed as downregulation of GLI1 expression at 5 uM after 24 hrs by qPCR analysis; assay type: cell-based; conditions: C3H 10T1/2; procedure, shortened: as §4
[19] = Inhibition of hedgehog signaling pathway in non-targeting siRNA treated mouse C3H10T1/2 cells assessed as downregulation of GLI1 expression at 5 uM after 24 hrs by qPCR analysis; assay type: cell-based; conditions: C3H 10T1/2; procedure, shortened: as §4
[20] = tested on: C3H 10T1/2; test: Effect on CYP24A1 RNA level in non-targeting siRNA treated mouse C3H10T1/2 cells at 5 uM after 24 hrs by qPCR analysis; assay type: functional, cell-based; procedure, shortened: as §4
[21] = tested on: C3H 10T1/2; test: Effect on CYP24A1 RNA level in VDR-knockdown mouse C3H10T1/2 cells at 5 uM after 24 hrs by qPCR analysis; assay type: functional, cell-based
[22] = Activation of hedgehog signaling pathway in non-targeting siRNA treated mouse C3H10T1/2 cells assessed as effect on VDR expression at 0.5 uM after 24 hrs by qPCR analysis; assay type: cell-based; conditions: C3H 10T1/2
[23] = Inhibition of hedgehog signaling pathway in non-targeting siRNA treated mouse C3H10T1/2 cells assessed as effect on VDR expression at 0.5 uM after 24 hrs by qPCR analysis; assay type: cell-based; conditions: C3H 10T1/2
[24] = Activation of hedgehog signaling pathway in VDR-knockdown mouse C3H10T1/2 cells assessed as effect on VDR expression at 0.5 uM after 24 hrs by qPCR analysis; assay type: cell-based; conditions: C3H 10T1/2
[25] = Inhibition of hedgehog signaling pathway in VDR-knockdown mouse C3H10T1/2 cells assessed as effect on VDR expression at 0.5 uM after 24 hrs by qPCR analysis; assay type: cell-based; conditions: C3H 10T1/2
[26] = tested on: C3H 10T1/2; test: Effect on CYP24A1 RNA level in non-targeting siRNA treated mouse C3H10T1/2 cells at 0.5 uM after 24 hrs by qPCR analysis; assay type: functional, cell-based

Compound | Activity [1] [%] | fold change (FC) [2] | inhibition [3] | IC50 [3] [µM] | IC50 [4] [µM] | IC50 [5] [µM] | fold change (FC) [6] | IC50 [7] [µM] | fold change (FC) [8] | IC50 [9] [µM] | inhibition [11] | inhibition [12] | inhibition [13] | Activity [14] | inhibition [15] | Activity [16] | inhibition [17] | Activity [20] | further results
C=C1CC[C@H](O)C/C1=C/C=C1\CCC[C@]2(C)[C@@H]([C@H](C)CCCC(C)C)CC[C@@H]12 [CHOLECALCIFEROL] | 35.7 | 8340 | Dose-dependent effect | 4.1 | 2.9 | 2.1 | 764 | > 10 | 149 | > 10 | inactive | inactive | Active | Active | Active | Active | Active | Active | inhibition [10]: inactive; inhibition [18]: inactive; inhibition [19]: Active
CC(C)CCC[C@@H](C)[C@H]1CC[C@H]2[C@@H](OC(=O)c3cccc(O)c3)CCC[C@]12C | 1.9 | 22.2 | Dose-dependent effect | 0.74 | 1.1 | 5.2 | 1.9 | 3.7 | 1.9 | 3.6 | inactive | inactive | Active | inactive | inactive | inactive | inactive | Active | Activity [21]: inactive
C=C1/C(=C\C=C2/CCC[C@]3(C)[C@@H]([C@H](C)CCCC(C)(C)O)CC[C@@H]23)C[C@@H](O)C[C@@H]1O | – | – | – | – | – | – | – | – | – | – | – | – | – | – | – | – | – | – | Activity [22]: Active; inhibition [23]: Active; Activity [24]: Active; inhibition [25]: Active; Activity [26]: Active

Reference: ChEMBL document CHEMBL3259768, “Structure-activity relationships for vitamin D3-based aromatic a-ring analogues as hedgehog pathway inhibitors” (J Med Chem, 2014)
